# Columns and labels:
# [1] = molecular target: T1, ATPase family AAA domain-containing protein 2B (Homo sapiens, UniProt Q9ULI0); assay: Binding affinity to N-terminal GST tagged human ATAD2B (953-1085 residues) expressed in Escherichia coli by ITC analysis
# T1 sequence (Q9ULI0 whole entry): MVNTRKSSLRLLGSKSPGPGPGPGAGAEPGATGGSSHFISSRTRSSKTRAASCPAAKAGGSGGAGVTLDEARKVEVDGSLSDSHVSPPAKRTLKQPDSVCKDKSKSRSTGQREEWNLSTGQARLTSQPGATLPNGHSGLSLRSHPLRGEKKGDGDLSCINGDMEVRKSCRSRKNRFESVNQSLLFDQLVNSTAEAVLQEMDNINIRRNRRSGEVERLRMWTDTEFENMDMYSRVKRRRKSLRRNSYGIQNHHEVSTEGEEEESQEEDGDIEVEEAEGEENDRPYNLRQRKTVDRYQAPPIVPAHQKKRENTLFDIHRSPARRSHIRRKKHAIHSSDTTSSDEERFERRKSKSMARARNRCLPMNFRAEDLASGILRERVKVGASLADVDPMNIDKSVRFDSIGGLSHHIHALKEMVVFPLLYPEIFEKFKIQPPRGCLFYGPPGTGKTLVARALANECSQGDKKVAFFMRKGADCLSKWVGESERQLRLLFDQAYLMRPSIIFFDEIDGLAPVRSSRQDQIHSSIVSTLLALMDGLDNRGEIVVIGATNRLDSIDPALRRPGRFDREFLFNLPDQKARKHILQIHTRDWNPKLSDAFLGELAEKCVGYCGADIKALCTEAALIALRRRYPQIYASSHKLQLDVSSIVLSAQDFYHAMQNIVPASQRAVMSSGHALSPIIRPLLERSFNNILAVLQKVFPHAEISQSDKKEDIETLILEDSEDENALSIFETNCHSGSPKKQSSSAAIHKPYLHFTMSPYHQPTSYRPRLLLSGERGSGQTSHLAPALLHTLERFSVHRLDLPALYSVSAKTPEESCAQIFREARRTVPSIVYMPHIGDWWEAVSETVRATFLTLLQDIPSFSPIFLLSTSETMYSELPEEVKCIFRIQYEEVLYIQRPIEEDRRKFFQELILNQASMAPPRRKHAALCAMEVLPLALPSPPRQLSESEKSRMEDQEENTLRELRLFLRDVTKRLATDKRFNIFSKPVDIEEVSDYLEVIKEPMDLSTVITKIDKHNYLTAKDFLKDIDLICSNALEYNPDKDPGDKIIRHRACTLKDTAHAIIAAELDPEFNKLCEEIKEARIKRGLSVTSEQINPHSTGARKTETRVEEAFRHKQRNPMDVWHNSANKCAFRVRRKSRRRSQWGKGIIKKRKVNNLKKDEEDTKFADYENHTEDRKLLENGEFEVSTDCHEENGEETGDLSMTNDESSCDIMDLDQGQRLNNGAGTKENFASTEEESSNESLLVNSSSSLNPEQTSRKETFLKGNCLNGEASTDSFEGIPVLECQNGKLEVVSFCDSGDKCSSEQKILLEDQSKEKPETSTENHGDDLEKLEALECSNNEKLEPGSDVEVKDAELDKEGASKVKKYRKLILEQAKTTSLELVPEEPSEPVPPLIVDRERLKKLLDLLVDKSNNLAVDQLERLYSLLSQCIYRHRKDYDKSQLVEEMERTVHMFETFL
# Procedure, shortened: (§1)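 GST tag removed by PreScission cleavage after glutathione-resin capture. Protein and peptides were dialyzed into 20 mM NaH2PO4 pH 7.0, 150 mM NaCl. Peptide dilution heats were subtracted. KD is the mean ± SD of triplicates; non-binders were run in duplicate.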
# [2] = molecular target: T2, ATPase family AAA domain-containing protein 2 (Homo sapiens, UniProt Q6PL18); assay: Binding affinity to N-terminal GST tagged human ATAD2 (1-25 residues) expressed in Escherichia coli by ITC analysis
# T2 sequence (Q6PL18 whole entry): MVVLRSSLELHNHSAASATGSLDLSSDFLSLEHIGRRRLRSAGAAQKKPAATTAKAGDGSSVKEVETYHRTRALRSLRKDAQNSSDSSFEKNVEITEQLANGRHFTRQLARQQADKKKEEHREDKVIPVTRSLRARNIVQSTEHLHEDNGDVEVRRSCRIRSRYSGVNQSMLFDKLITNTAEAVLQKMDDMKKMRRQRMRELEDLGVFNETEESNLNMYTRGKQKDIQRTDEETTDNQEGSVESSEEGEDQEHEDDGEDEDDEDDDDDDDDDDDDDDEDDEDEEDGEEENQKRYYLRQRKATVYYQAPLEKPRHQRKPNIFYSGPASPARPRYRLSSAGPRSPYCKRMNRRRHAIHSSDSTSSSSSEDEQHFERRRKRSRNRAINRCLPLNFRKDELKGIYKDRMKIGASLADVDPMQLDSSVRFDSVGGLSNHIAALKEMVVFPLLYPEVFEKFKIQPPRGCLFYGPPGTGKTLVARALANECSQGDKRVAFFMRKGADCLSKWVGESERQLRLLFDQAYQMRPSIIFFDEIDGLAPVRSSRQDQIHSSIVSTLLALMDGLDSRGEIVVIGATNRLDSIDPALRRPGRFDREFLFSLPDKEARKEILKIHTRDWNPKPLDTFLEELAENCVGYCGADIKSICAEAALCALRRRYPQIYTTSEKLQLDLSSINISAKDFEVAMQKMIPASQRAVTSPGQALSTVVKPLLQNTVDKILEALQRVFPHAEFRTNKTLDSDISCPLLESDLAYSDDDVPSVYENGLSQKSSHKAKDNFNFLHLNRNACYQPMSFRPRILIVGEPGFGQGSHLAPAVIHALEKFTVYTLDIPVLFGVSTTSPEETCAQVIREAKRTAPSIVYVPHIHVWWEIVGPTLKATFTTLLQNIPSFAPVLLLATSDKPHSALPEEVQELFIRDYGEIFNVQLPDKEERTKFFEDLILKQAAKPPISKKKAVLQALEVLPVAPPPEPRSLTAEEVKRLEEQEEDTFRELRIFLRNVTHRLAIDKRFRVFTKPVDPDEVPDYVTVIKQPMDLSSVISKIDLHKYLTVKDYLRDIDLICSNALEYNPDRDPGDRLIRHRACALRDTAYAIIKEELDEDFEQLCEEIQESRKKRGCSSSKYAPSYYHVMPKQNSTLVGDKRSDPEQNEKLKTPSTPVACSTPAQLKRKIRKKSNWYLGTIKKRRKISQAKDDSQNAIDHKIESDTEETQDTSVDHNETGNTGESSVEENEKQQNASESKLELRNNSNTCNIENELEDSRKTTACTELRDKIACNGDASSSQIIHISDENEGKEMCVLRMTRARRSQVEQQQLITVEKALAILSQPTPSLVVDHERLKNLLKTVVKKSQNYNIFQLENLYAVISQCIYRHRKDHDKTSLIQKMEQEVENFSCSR
# [3] = Binding affinity to N-terminal GST tagged human ATAD2B Y995A mutant expressed in Escherichia coli by ITC analysis; procedure, shortened: as §1
# [4] = Binding affinity to N-terminal GST tagged human ATAD2B Y1037A mutant expressed in Escherichia coli by ITC analysis; procedure, shortened: as §1
# [5] = molecular target: T1, ATPase family AAA domain-containing protein 2B; assay: Binding affinity to N-terminal GST tagged human ATAD2B short form expressed in Escherichia coli by ITC analysis; procedure, shortened: as §1
# [6] = molecular target: T2, ATPase family AAA domain-containing protein 2; assay: Binding affinity to N-terminal GST tagged human ATAD2 (1-20 residues) expressed in Escherichia coli by ITC analysis
# [7] = Binding affinity to N-terminal GST tagged human ATAD2B N1038A mutant expressed in Escherichia coli by ITC analysis; procedure, shortened: as §1
Compound,Kd [1],Kd ([1]; read-out: Kd),Kd [3],Kd [4],Kd [5],other results
CC(=O)NCCCC[C@H](NC(=O)CNC(=O)CN)C(=O)NCC(=O)N[C@@H](CC(C)C)C(=O)NCC(=O)N[C@@H](CCCCNC(C)=O)C(=O)NCC(=O)NCC(=O)N[C@@H](C)C(=O)O,Not Active,,,,,
CC(=O)NCCCC[C@H](NC(=O)CNC(=O)[C@H](CC(C)C)NC(=O)CNC(=O)[C@H](CCCCN)NC(=O)CNC(=O)CNC(=O)[C@H](CCCCN)NC(=O)CN)C(=O)NCC(=O)NCC(=O)N[C@@H](C)C(=O)N[C@@H](CCCCN)C(=O)N[C@@H](CCCNC(=N)N)C(=O)O,,50.5 µM,Not Active,Not Active,Not Active,Kd [2]: 2.5 µM
H-SGRGKGGK(Ac)GL-OH,,1160 µM,,,,
Cc1cncc(-c2ccc(N[C@@H]3CCNC[C@H]3OCC3CCS(=O)(=O)CC3)c3[nH]c(=O)c(C)cc23)c1,,0.167 µM,,,Not Active,
H-SGRGK(Ac)GGKGL-OH,,48 µM,Not Active,Not Active,Not Active,Kd [6]: 22 µM
CC(=O)NCCCC[C@H](NC(=O)CN)C(=O)NCC(=O)NCC(=O)N[C@@H](CCCCN)C(=O)NCC(=O)N[C@@H](CC(C)C)C(=O)NCC(=O)N[C@@H](CCCCN)C(=O)NCC(=O)NCC(=O)N[C@@H](C)C(=O)N[C@@H](CCCCN)C(=O)N[C@@H](CCCNC(=N)N)C(=O)O,Not Active,,,,,Kd [7]: Not Active
H-LGKGGAK(Ac)RHRK-OH,Not Active,,,,,
CC(=O)NCCCC[C@H](NC(=O)CNC(=O)CNC(=O)[C@H](CCCCN)NC(=O)CN)C(=O)NCC(=O)N[C@@H](CC(C)C)C(=O)NCC(=O)N[C@@H](CCCCN)C(=O)NCC(=O)NCC(=O)N[C@@H](C)C(=O)N[C@@H](CCCCN)C(=O)N[C@@H](CCCNC(=N)N)C(=O)O,Not Active,,,,,
H-LGK(Ac)GGAK(Ac)RHRK-OH,,214 µM,,,,
C[C@H](N)C(=O)N[C@@H](CCCNC(=N)N)C(=O)N[C@H](C(=O)N[C@@H](CCCCN)C(=O)N[C@@H](CCC(N)=O)C(=O)N[C@H](C(=O)N[C@@H](C)C(=O)N[C@@H](CCCNC(=N)N)C(=O)N[C@@H](CCCCN)C(=O)N[C@@H](CO)C(=O)N[C@H](C(=O)NCC(=O)O)[C@@H](C)O)[C@@H](C)O)[C@@H](C)O,Not Active,,,,,
C[C@H](NC(=O)[C@H](CCCCN)NC(=O)CNC(=O)CNC(=O)[C@@H](NC(=O)[C@H](CO)NC(=O)[C@H](CCCCN)NC(=O)[C@@H](N)CCCNC(=N)N)[C@@H](C)O)C(=O)N1CCC[C@H]1C(=O)N[C@@H](CCCNC(=N)N)C(=O)N[C@@H](CCCCN)C(=O)N[C@@H](CCC(N)=O)C(=O)O,Not Active,,,,,
H-SGRGK(Ac)QGGKARA-OH,,42.5 µM,Not Active,Not Active,Not Active,
H-SGRGK(Ac)GGK(Ac)GL-OH,,28.1 µM,Not Active,Not Active,Not Active,Kd ([7]; read-out: Kd): 623 µM

# Reference: ChEMBL document CHEMBL4665884, “Structural Insights into the Recognition of Mono- and Diacetylated Histones by the ATAD2B Bromodomain” (J Med Chem, 2020)
